Data published in ChEMBL document CHEMBL1129366, “Novel selective PDE IV inhibitors as antiasthmatic agents. Synthesis and biological activities of a series of 1-aryl-2,3-bis(hydroxymethyl)naphthalene lignans” (J Med Chem, 1996).
Where “and” joins values, the source holds several entries; their conditions need not be identical. Identical values can stand only once.

Experiments:
Cavia porcellus [1] = assay: Reduced histamine-induced bronchoconstriction in anesthetized guinea pig at 0.3 mg/kg intravenous dose; type: functional
Cavia porcellus [2] = assay: Change in heart rate in guinea pigs after 0.3 mg/kg intravenous dose; type: functional
Procedure, shortened: (§1)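 Anesthetized guinea pigs in the histamine bronchospasm setup, with spontaneous breathing abolished by gallamine triethiodide (5 mg/kg iv). Heart rate was taken by cardiography triggered on the ECG R wave (standard limb lead II). Test agent was suspended in saline with Tween 80 and given iv 1 min before histamine. The value is the post-dose rate minus the basal rate (basal 230–330 beats/min).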

Phosphodiesterase 3 [3] = target: T1, Phosphodiesterase 3 (Homo sapiens, UniProt Q14432+Q13370); assay: Inhibition in vitro of Phosphodiesterase 3 isolated from guinea pig cardiac ventricle; type: protein assay, Cavia porcellus; settings: target entry is the homologue from another species
Procedure, shortened: (§2)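 PDEs came from guinea pig cardiac ventricle (types I, III) and lung (types IV, V). Tissue was homogenized at pH 6.5 with protease inhibitors and spun at 25000G, and the supernatant was run on DEAE-Sephacrose with a 50–1000 mM sodium acetate gradient. Assay: 40 mM Tris-HCl pH 8.0, 5 mM MgCl2, 4 mM 2-mercaptoethanol, 1.0 μM [3H]cAMP or [3H]cGMP, 20 min at 30 °C, substrate hydrolysis ≤20%. Triplicates at 3–4 inhibitor levels; IC50 read graphically.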

Phosphodiesterase 4 = Phosphodiesterase 4 (Homo sapiens, UniProt P27815+Q08499+Q07343+Q08493); assay: Inhibition in vitro of Phosphodiesterase 4 activity isolated from guinea pig lung; type: protein assay, Cavia porcellus; settings: target entry is the homologue from another species; procedure, shortened: as §2
Cavia porcellus [4] = assay: Reduced histamine-induced bronchoconstriction in anesthetized guinea pig at 0.1 mg/kg intravenous dose; type: functional
Cavia porcellus [5] = assay: Change in heart rate in guinea pigs after 0.1 mg/kg intravenous dose; type: functional; procedure, shortened: as §1
[6] = target: Phosphodiesterase 1 (Cavia porcellus); assay: Inhibition in vitro of Phosphodiesterase 1 isolated from guinea pig cardiac ventricle
Cavia porcellus [7] = assay: Inhibition of histamine-induced bronchoconstriction in anesthetized guinea pig at 0.03 mg/kg intravenous dose
Cavia porcellus [8] = assay: Change in heart rate in guinea pigs after 0.03 mg/kg intravenous dose; type: functional; procedure, shortened: as §1
Cavia porcellus [9] = assay: Reduced histamine-induced bronchoconstriction in anesthetized guinea pig at 0.03 mg/kg intravenous dose; type: functional
Cavia porcellus [10] = assay: Inhibition of histamine-induced bronchoconstriction in anesthetized guinea pig at 3 mg/kg intravenous dose
Cavia porcellus [11] = assay: Change in heart rate in guinea pigs after 1 mg/kg intravenous dose; type: functional; procedure, shortened: as §1
Cavia porcellus [12] = assay: Reduced histamine-induced bronchoconstriction in anesthetized guinea pig at 1 mg/kg intravenous dose; type: functional
Procedure, shortened: (§3)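 Anesthetized guinea pigs immobilized with gallamine triethiodide (5 mg/kg iv) and artificially ventilated. Histamine dihydrochloride (2 μg/kg) given iv via the lateral saphenous vein at 10 min intervals. Compound suspended in saline with Tween 80, given iv 1 min before histamine. Pulmonary inflation pressure recorded as the bronchospasm index; result expressed as percent inhibition of histamine-induced bronchoconstriction.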

Cavia porcellus [13] = assay: Inhibition of antigen-induced bronchoconstriction in anesthetized guinea pig at 3 mg/kg intravenous dose; type: functional
Cavia porcellus [14] = assay: Change in heart rate in guinea pigs after 3 mg/kg intravenous dose; type: functional; procedure, shortened: as §1
Cavia porcellus [15] = assay: Reduced histamine-induced bronchoconstriction in anesthetized guinea pig at 3 mg/kg intravenous dose; type: functional; procedure, shortened: as §3
Cavia porcellus [16] = assay: Inhibition of histamine-induced bronchoconstriction in anesthetized guinea pig at 0.1 mg/kg intravenous dose
Cavia porcellus [17] = assay: (§4) Inhibition of antigen-induced bronchoconstriction in anesthetized guinea pig at 0.1 mg/kg intravenous dose; type: functional
Phosphodiesterase 1 = Phosphodiesterase 1 (Homo sapiens, UniProt P54750+Q01064+Q14123); assay: Inhibition of Phosphodiesterase 1 from guinea pig cardiac ventricle; type: protein assay, Cavia porcellus; settings: target entry is the homologue from another species
Procedure, shortened: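 PDE I pooled from DEAE-Sepharose fractions of guinea pig cardiac ventricle homogenate (pH 6.5 buffer with protease inhibitors, sodium acetate gradient). Assay buffer 40 mM Tris-HCl pH 8.0, 5 mM MgCl2, 4 mM 2-mercaptoethanol. Substrate [3H]cAMP or [3H]cGMP at 1.0 μM, hydrolysis kept ≤20%. Run 20 min at 30 °C, inhibitors in DMSO. Triplicates at 3–4 concentrations, IC50 read graphically from means.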

[18] = Inhibition of Phosphodiesterase 4 from guinea pig lung; set-up: species or system Cavia porcellus; procedure, shortened: as §2
Phosphodiesterase 3 [19] = target: T1, Phosphodiesterase 3; assay: Inhibition of Phosphodiesterase 3 from guinea pig cardiac ventricle; type: protein assay, Cavia porcellus; settings: target entry is the homologue from another species; procedure, shortened: as §2
[20] = Inhibition of Phosphodiesterase 5 from guinea pig lung; set-up: species or system Cavia porcellus; procedure, shortened: as §2
Cavia porcellus [21] = assay: as §4; type: functional; remark: listed apart in the source
Cavia porcellus [22] = assay: Change in guinea pig heart rate after intravenous administration of 0.1 mg/kg; type: functional; procedure, shortened: as §1

Row | IC50 (Phosphodiesterase 3 [3]) | IC50 (Phosphodiesterase 4) | IC50 [6] | SMILES | Heart rate (Cavia porcellus [2]) | also measured
1 | 0.06 µM | 0.005 µM | > 100 µM | COc1cc2cc(CO)c(CO)c(-c3cc(OC)c(OC)c(C(=O)N(C)C)c3)c2cc1OC | 50 beats min-1 | Reduction (Cavia porcellus [4]): 83%; Heart rate (Cavia porcellus [5]): 28 beats min-1; Reduction (Cavia porcellus [1]): 69%; ED50 (Cavia porcellus [7]): 0.03 mg/kg; Heart rate (Cavia porcellus [8]): 1 beats min-1; Reduction (Cavia porcellus [9]): 59%
2 | 20 µM | 0.05 µM | 50 µM | CCOc1cc2cc(CO)c(CO)c(-c3cc(N)c(OC)c(OC)c3)c2cc1OCC.Cl | – | Reduction (Cavia porcellus [1]; 0.3 mg/kg): 45% and 90%; ED50 (Cavia porcellus [10]): 0.39 mg/kg; Heart rate (Cavia porcellus [11]): 1 beats min-1; Reduction (Cavia porcellus [12]): 69%; ED50 (Cavia porcellus [13]): > 10 mg/kg
3 | 20 µM | 0.6 µM | – | COc1cc2cc(CO)c(CO)c(-c3ccn(C)c(=O)c3)c2cc1OC | – | –
4 | 2 µM | 0.07 µM | 100 µM | COc1cc2cc(CO)c(CO)c(-c3cc(NC(C)=O)c(OC)c(OC)c3)c2cc1OC | – | –
5 | 0.9 µM | 0.3 µM | 60 µM | COc1cc2cc(CO)c(CO)c(-c3cc(OC)c(OC)c(OC)c3)c2cc1OC | – | Delta beats/min (Cavia porcellus [14]): 79; Reduction (Cavia porcellus [15]): 89%
6 | 20 µM | 40 µM | 30 µM | COc1ccc2c(-c3cc(OC)c(OC)c(OC)c3)c(CO)c(CO)cc2c1 | – | –
7 | 1 µM | 0.2 µM | – | COc1ccc(-c2c(CO)c(CO)cc3cc(OC)c(OC)cc23)cc1OC | – | –
8 | 0.09 µM | 0.05 µM | 100 µM | COc1cc2cc(CO)c(CO)c(-c3cc(OC)c(OC)c(S(C)(=O)=O)c3)c2cc1OC | -7 beats min-1 | Reduction (Cavia porcellus [4]): 57%; Heart rate (Cavia porcellus [5]): 1 beats min-1; Reduction (Cavia porcellus [1]): 71%; ED50 (Cavia porcellus [7]): 0.093 mg/kg; Heart rate (Cavia porcellus [8]): 3 beats min-1; Reduction (Cavia porcellus [9]): 34%
9 | > 100 µM | > 30 µM | > 100 µM | COc1cc(-c2c(CO)c(CO)cc3cc4c(cc23)OCO4)cc(OC)c1OC | – | –
10 | 8 µM | 5 µM | 40 µM | COc1cc2cc(CO)c(CO)c(Cc3cc(OC)c(OC)c(OC)c3)c2cc1OC | – | –

Second part, the compound before the results:

Row | SMILES | IC50 (Phosphodiesterase 3 [3]) | IC50 (Phosphodiesterase 4) | IC50 [6] | Heart rate (Cavia porcellus [2]) | also measured
11 | CCCCn1ccc(-c2c(CO)c(CO)cc3cc(OCC)c(OCC)cc23)cc1=O | 50 µM | 0.03 µM | – | -5 beats min-1 | Reduction (Cavia porcellus [1]): 47%
12 | COc1cc2cc(CO)c(CO)cc2cc1OC | > 100 µM | 20 µM | > 100 µM | – | –
13 | COc1cc2cc(CO)c(CO)c(C3=CC=NC(=O)C3)c2cc1OC | 20 µM | 0.2 µM | > 100 µM | – | –
14 | COc1ccc(C2CNC(=O)C2)cc1OC1CCCC1 (centres undefined) [ROLIPRAM] | – | – | – | – | Reduction (Cavia porcellus [4]): 79%; ED50 (Cavia porcellus [16]): 0.01 mg/kg; ED50 (Cavia porcellus [17]): 19 mg/kg; Heart rate (Cavia porcellus [5]): 9 beats min-1; IC50 (Phosphodiesterase 1): > 100 µM; IC50 [18]: 1.9 µM; IC50 (Phosphodiesterase 3 [19]): > 100 µM; Heart rate (Cavia porcellus [11]): 3 beats min-1; IC50 [20]: > 100 µM; Reduction (Cavia porcellus [12]): 72%
15 | CCOc1cc2cc(CO)c(CO)c(-c3ccn(CCOC)c(=O)c3)c2cc1OC | 7 µM | 0.45 µM | – | 4 beats min-1 | Reduction (Cavia porcellus [1]): 30%; Heart rate (Cavia porcellus [14]): 6 beats min-1; Heart rate (Cavia porcellus [11]): 7 beats min-1; Reduction (Cavia porcellus [15]): 98%; Reduction (Cavia porcellus [12]): 76%
16 | CCOc1cc2cc(CO)c(CO)c(-c3ccn(CCOC)c(=O)c3)c2cc1OCC | 57 µM | 0.057 µM | – | 5 beats min-1 | Reduction (Cavia porcellus [4]): 60%; ED50 (Cavia porcellus [17]): 0.08 mg/kg; Reduction (Cavia porcellus [1]): 92%; Heart rate (Cavia porcellus [14]): 5 beats min-1; ED50 (Cavia porcellus [21]): 2.3 mg/kg; Heart rate (Cavia porcellus [22]): 5 beats min-1
17 | COc1cc2cc3c(c(-c4cc(OC)c(OC)c(OC)c4)c2cc1OC)C(=O)OC3 | – | 0.5 µM | – | – | –
18 | COCCn1ccc(-c2c(CO)c(CO)cc3cc(OC)c(OC)cc23)cc1=O | 14 µM | 0.5 µM | – | 3 beats min-1 | Reduction (Cavia porcellus [4]): 34%; ED50 (Cavia porcellus [17]): 0.16 mg/kg; Heart rate (Cavia porcellus [5]): 1 beats min-1; Reduction (Cavia porcellus [15]): 70%
